Results on 29 compounds are retold here after ChEMBL document CHEMBL1124955, “2-substituted-1-naphthols as potent 5-lipoxygenase inhibitors with topical antiinflammatory activity” (J Med Chem, 1990).

Experiment [1] has as its system Mus musculus. The experiment in a line: Percentage inhibition of the mouse arachidonic acid induced ear edema assay (AA) at a dose of 100 ug/ear. Type of experiment: functional. A digest of the protocol:
(§1)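 Groups of 10 male CF1 mice (18–20 g). Compound in acetone is applied topically to both ears just before 1 mg arachidonic acid in acetone is applied to one ear; the other ear serves as control. Mice are killed 60 min later and 6-mm ear punches weighed; swelling is the weight difference. %Inhibition = [(C−T)/C]×100, with Student's t test.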

The subject of experiment [2] is Mus musculus. Description: Effective dose to inhibit 50% of mouse arachidonic acid induced ear edema assay. The class given is functional. In outline: as §1
Experiment [3] deals with T1, Polyunsaturated fatty acid 5-lipoxygenase (Rattus norvegicus, UniProt P12527).
T1 sequence (P12527 whole entry): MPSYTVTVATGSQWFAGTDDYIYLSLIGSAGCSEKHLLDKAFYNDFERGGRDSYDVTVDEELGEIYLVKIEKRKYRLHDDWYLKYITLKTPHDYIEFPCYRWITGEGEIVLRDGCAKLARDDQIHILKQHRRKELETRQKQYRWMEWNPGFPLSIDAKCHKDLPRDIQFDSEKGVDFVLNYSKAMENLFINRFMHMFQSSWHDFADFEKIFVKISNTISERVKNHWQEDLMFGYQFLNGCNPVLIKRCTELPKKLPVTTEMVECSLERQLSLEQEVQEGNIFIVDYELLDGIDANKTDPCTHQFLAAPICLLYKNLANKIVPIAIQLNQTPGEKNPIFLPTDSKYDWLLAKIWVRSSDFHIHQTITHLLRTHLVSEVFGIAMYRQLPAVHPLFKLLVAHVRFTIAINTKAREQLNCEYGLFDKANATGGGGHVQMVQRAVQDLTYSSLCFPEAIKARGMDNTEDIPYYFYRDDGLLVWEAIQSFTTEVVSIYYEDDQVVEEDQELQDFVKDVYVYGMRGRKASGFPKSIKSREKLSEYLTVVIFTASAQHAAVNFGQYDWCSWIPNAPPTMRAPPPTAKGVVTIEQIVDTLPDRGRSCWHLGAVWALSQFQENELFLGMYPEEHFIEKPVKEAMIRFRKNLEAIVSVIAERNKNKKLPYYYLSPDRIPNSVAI
Description: Ability to inhibit 5-lipoxygenase by using a crude preparation of the cytosolic enzyme from the rat basophilic leukemia (RBL-1) cell line. The class given is cell-based. A digest of the protocol: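 Crude cytosolic enzyme (supernatant) from RBL-1 cells, amount giving net 3300–3800 dpm 5-HETE (9–20 μg cell protein/assay). Enzyme is preincubated 5 min at 37 °C, pH 7.0, with compound (in 5% DMSO/Tris pH 8.5) in phosphate buffer with EDTA, gelatin, glutathione, CaCl2 and 0.012 mM indomethacin. Reaction is started with 0.042 mM final [14C]arachidonic acid and stopped by freezing after 2 min.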

A further experiment concerns the target T2, Cyclooxygenase (Bos taurus, UniProt O62664+O62698).
T2 sequence (O62664 whole entry): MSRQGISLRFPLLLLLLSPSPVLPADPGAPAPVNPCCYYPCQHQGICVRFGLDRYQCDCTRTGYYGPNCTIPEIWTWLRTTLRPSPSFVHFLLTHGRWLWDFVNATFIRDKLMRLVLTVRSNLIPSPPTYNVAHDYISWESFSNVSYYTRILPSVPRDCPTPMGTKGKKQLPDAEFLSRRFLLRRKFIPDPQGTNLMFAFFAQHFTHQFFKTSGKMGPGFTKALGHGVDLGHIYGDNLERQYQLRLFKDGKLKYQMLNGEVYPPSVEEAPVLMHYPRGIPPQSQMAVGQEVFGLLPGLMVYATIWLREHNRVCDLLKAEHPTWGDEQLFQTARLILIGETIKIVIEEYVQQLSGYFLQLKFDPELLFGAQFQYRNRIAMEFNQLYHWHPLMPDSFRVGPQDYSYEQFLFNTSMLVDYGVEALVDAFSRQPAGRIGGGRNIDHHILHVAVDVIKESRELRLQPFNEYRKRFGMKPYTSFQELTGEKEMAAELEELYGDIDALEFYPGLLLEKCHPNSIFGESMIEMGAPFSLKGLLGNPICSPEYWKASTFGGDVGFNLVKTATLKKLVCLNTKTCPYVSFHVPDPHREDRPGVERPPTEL
T2 sequence (O62698 whole entry): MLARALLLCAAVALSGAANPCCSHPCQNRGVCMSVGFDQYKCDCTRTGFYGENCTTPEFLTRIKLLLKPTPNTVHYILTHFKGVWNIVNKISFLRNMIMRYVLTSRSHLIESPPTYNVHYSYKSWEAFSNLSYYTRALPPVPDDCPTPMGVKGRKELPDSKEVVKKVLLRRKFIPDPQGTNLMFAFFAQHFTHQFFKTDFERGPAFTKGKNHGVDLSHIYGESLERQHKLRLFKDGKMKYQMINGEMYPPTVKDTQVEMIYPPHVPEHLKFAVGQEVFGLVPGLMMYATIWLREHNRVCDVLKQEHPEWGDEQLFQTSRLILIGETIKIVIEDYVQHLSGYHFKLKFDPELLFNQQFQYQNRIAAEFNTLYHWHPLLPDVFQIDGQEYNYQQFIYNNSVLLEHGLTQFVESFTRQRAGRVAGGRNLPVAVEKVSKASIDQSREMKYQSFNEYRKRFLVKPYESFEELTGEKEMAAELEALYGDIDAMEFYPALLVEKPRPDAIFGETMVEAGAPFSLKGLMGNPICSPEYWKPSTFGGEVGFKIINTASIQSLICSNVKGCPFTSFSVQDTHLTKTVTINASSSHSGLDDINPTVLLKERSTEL
The experiment in a line: In vitro inhibition of Prostaglandin G/H synthase in BSV cell line. Type of experiment: cell-based.

Experiment [4] addresses Cyclooxygenase (Bos taurus) (UniProt O62664+O62698). The experiment in a line: Ability to inhibit Prostaglandin G/H synthase by using the bovine seminal vesicle enzyme assay on BSV cell line at a concentration of 75 uM. The class given is tissue-based. In outline:
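Bovine seminal vesicle cyclooxygenase (40 μg) with Tris pH 8.5 and cofactors (glutathione, epinephrine, EDTA) is chilled on ice. Compound in DMSO diluted with Tris is added, then preincubated 2 min at 37 °C. [14C]arachidonic acid (0.2 μCi/mL in 0.1 mM sodium arachidonate) is added and the reaction runs 10 min. Duplicates are run; values are the percent inhibition at the concentration shown.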

The target in experiment [5] is T3, Polyunsaturated fatty acid 5-lipoxygenase (Rattus norvegicus) (UniProt P12527).
T3 sequence (whole entry): T1 sequence (P12527 whole entry)
Description: Ability to inhibit 5-lipoxygenase by using a crude preparation of the cytosolic enzyme from the rat basophilic leukemia (RBL-1) cell line at a concentration of 25 uM. The class given is cell-based.

Experiment [6] concerns Mus musculus. Description: percentage inhibition of the mouse arachidonic acid induced ear edema assay (AA) (Dose is 100 ug/ear). Type of experiment: functional. In outline:
as §1

In general, Inhibition refers to the share of the control response that was lost under treatment. By IC50 is commonly meant the concentration that gives 50% inhibition. Low readings indicate higher potency, high ones lower potency. Broadly, the inhibition is the share of the control response that was lost under treatment. High values mean a strong effect, low ones a weak effect.

As to `Oc1c(Cc2ccccc2)ccc2ccccc12`, the Inhibition in the experiment on Mus musculus [1] is listed as 82%. In the experiment with Mus musculus [2], this compound gave an ED50 of 9.4 ug ear-1. In addition, the IC50 in experiment [3] amounted to 0.019 µM; against Cyclooxygenase it was 3.4 µM.
In the experiment with Mus musculus [1], `O=C(c1ccccc1)c1ccc2ccccc2c1O` displayed an Inhibition of 30%. This compound yielded an IC50 in experiment [3] of 20 µM. In addition, the inhibition in experiment [4] amounted to 26%.
In the experiment on Mus musculus [1], `CC(=O)Nc1c(Cc2ccccc2)ccc2ccccc12` came in with an Inhibition of 8%. The inhibition in experiment [5] is 13%.
The compound `CCOC(=O)c1ccc2ccccc2c1O` had an Inhibition in the experiment on Mus musculus [1] of 0%. This compound also gave an IC50 in experiment [3] of 25 µM. The compound also registered an inhibition in experiment [4] of 0%.
In turn, `Oc1ccc2ccccc2c1Cc1ccccc1` displayed an Inhibition with Mus musculus [6] of 23%. For the same compound, the IC50 was found to be 3.9 µM in experiment [3] and 16 µM on Cyclooxygenase.
In turn, `Cc1ccc2ccccc2c1O` yielded an Inhibition with Mus musculus [1] of 73%. The results for the IC50 (in experiment [3]; against Cyclooxygenase) were 0.13 µM and 3 µM, respectively.
The like results for `CC(c1ccccc1)c1ccc2ccccc2c1O` (stereo unspecified) were, in that order, 45%, 0.07 µM and 8.7 µM.
For the compound `O=C1C=C(Cc2ccccc2)C(=O)c2ccccc21`, the Inhibition with Mus musculus [1] is 59%. Besides, in experiment [3], 0.29 µM corresponded to half-maximal inhibition (IC50). This compound also came in with an inhibition in experiment [4] of 16%.
As for `Oc1c(/C=C\c2ccccc2)ccc2ccccc12`, in the experiment on Mus musculus [1], the Inhibition came to 65%. Moreover, the IC50 in experiment [3] came out at 0.16 µM; at Cyclooxygenase, 13 µM.
In the case of `O=C(O)c1c(Cc2ccccc2)ccc2ccccc12`, the Inhibition with Mus musculus [1] amounted to 0%. The results for the inhibition in experiment [5] and in experiment [4] were 2% and 15%, respectively.
In the experiment with Mus musculus [1], `COc1ccc2c(c1)c(CC(=O)O)c(C)n2C(=O)c1ccc(Cl)cc1` [INDOMETHACIN] yielded an Inhibition of 20%. The same compound came in with an ED50 in the experiment on Mus musculus [2] of 780 ug ear-1. The inhibition in experiment [5] worked out at 47%.
`O=C1CCN(c2ccccc2)N1` [PHENIDONE] registered an Inhibition in the experiment with Mus musculus [1] of 58%. In the experiment on Mus musculus [2], this compound gave an ED50 of 41 ug ear-1. This compound had an inhibition in experiment [4] of 31%.
In the experiment on Mus musculus [1], `CCOC(=O)CCC/C(=N\O)c1ccc2ccccc2c1O` displayed an Inhibition of 29%. Half-maximal inhibition in experiment [3] (IC50) required 2.7 µM. Moreover, the inhibition in experiment [4] turned out to be 27%.
In turn, `Oc1cc(Cc2ccccc2)cc2ccccc12` registered an Inhibition in the experiment with Mus musculus [1] of 28%. Also, the IC50 in experiment [3] turned out to be 0.69 µM; on Cyclooxygenase, 2.7 µM.
For the compound `CCOC(=O)CCCC(=O)c1ccc2ccccc2c1O`, in the experiment on Mus musculus [1], the Inhibition is given as 13%. Also, the inhibition in experiment [5] is 23%; in experiment [4] it was 12%.
Regarding `C=CCc1ccc2ccccc2c1O`, the Inhibition in the experiment on Mus musculus [1] is listed as 91%. In addition, the ED50 with Mus musculus [2] was found to be 4.4 ug ear-1. The half-maximal inhibitory concentration (IC50) in experiment [3] is 0.056 µM; at Cyclooxygenase it was 18 µM.
Compound `CC(C)(C)c1ccc2ccccc2c1O` had an Inhibition in the experiment on Mus musculus [1] of 67%. In addition, the IC50 in experiment [3] was 0.18 µM; against Cyclooxygenase, 37 µM.
Taken in the same sequence, the figures for `Oc1ccc(Cc2ccccc2)c2ccccc12` were 42%, 0.82 µM and 5.9 µM.
For `Cl.Nc1c(Cc2ccccc2)ccc2ccccc12`, the Inhibition with Mus musculus [1] is recorded as 35%. Further, the half-maximal inhibitory concentration (IC50) amounted to 9.1 µM in experiment [3] and 18 µM against Cyclooxygenase.
For the compound `O=C(O)CCCCc1ccc2ccccc2c1O`, the Inhibition in the experiment with Mus musculus [1] is 9%. Besides, the figures for the IC50 (in experiment [3]; on Cyclooxygenase) were 4.2 µM and 720 µM, respectively.
For the compound `OCCOc1c(Cc2ccccc2)ccc2ccccc12`, the Inhibition in the experiment with Mus musculus [1] was 12%. The midpoint of inhibition in experiment [3], the IC50, lay at 40 µM. In experiment [4], this compound returned an inhibition of 28%.
Turning to `CCOC(=O)CCCCc1ccc2ccccc2c1O`, in the experiment on Mus musculus [1], the Inhibition is reported as 74%. This compound also gave an ED50 with Mus musculus [2] of 40 ug ear-1. Moreover, the IC50 worked out at 0.011 µM in experiment [3] and 18 µM on Cyclooxygenase.
The compound `CCOC(=O)CCc1ccc2ccccc2c1O` had an Inhibition in the experiment with Mus musculus [1] of 69%. Moreover, the IC50 was found to be 0.058 µM in experiment [3] and 13 µM at Cyclooxygenase.
For `COc1c(OC)c(OC(C)=O)c2cc(Cl)ccc2c1OC(C)=O` [LONAPALENE], the Inhibition in the experiment on Mus musculus [1] is reported as 50%. In the experiment with Mus musculus [2], this compound yielded an ED50 of 100 ug ear-1. For the same compound, the IC50 in experiment [3] stood at 0.7 µM. Besides, in experiment [4], the inhibition was 0%.
In the experiment with Mus musculus [1], `COc1c(Cc2ccccc2)ccc2ccccc12` had an Inhibition of 5%. In experiment [3], this compound had an IC50 of 55 µM. This compound returned an inhibition in experiment [4] of 0%.
In the experiment with Mus musculus [1], `OCc1ccccc1/C=C/Cc1cc2c(cc1O)CCO2` yielded an Inhibition of 52%. For the same compound, the ED50 with Mus musculus [2] is reported as 55 ug ear-1. Besides, the IC50 in experiment [3] stood at 0.25 µM; on Cyclooxygenase, 57 µM.
The compound `Oc1cccc2ccccc12` [1-NAPHTHOL] yielded an Inhibition in the experiment on Mus musculus [1] of 59%. For the same compound, the concentration for half-maximal inhibition (IC50) in experiment [3] amounted to 3.6 µM; against Cyclooxygenase, 2 µM.
On to `Oc1ccccc1Cc1ccccc1`, for which the Inhibition in the experiment on Mus musculus [1] was determined as 32%. The IC50 in experiment [3] stood at 63 µM. The inhibition in experiment [4] was found to be 22%.
For the compound `CCOC(=O)/C=C/c1ccc2ccccc2c1O`, the Inhibition in the experiment with Mus musculus [1] came out at 0%. The IC50 in experiment [3] was determined as 0.045 µM; at Cyclooxygenase, 11 µM.
